From ChEMBL document CHEMBL2311473, “Characterization of antimicrobial, cytotoxic, and antiendotoxin properties of short peptides with different hydrophobic amino acids at "a" and "d" positions of a heptad repeat sequence” (J Med Chem, 2013)
Converted amounts (≈) assume the structure as drawn. The source made the active and inactive calls. The calls are words filed in the database; no cut-off is given here.

Tests used:
[1] = Cytotoxicity against human RBC assessed as hemolysis at 60 uM; format: cell-based, Erythrocyte; conditions: red blood cells (RBC), read-out: Activity
How it was run: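 hRBCs in PBS exposed to peptide. Hemoglobin release read as supernatant absorbance at 540 nm. Hemolysis % = (Asample − Ablank)/(Atriton − Ablank) × 100, with PBS blank and 0.2% Triton X-100 (final) as 100% reference.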

[2] = Binding affinity to PE/PG lipid vesicles assessed as decrease in decrease in acrylamide-induced tryptophan fluorescence quenching at 1 uM; format: physicochemical
How it was run: (§1)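 Acrylamide quencher added in aliquots from 3.0 M stock to peptide with PC/Chol (8:1) or PE/PG (7:3) SUVs, peptide/lipid 1:100. Trp excited at 295 nm. Values corrected for dilution and vesicle-blank scatter, then fitted to Stern–Volmer F0/F = 1 + KSV[Q].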

[3] = test system: Pseudomonas aeruginosa; experiment: Antibacterial activity against Pseudomonas aeruginosa ATCC BAA-427 after 18 hrs by broth dilution method; format: functional; conditions: ATCC BAA-427, 18 h
How it was run: (§2)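 Bacteria grown aerobically at 37 °C in Mueller-Hinton broth to mid-log phase (OD600), diluted to ~10^6 cfu/mL, then mixed 1:1 with 2-fold serial peptide dilutions in water. Incubation ~18 h at 37 °C before MIC read-out (μM).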

[4] = test system: NIH3T3; experiment: Cytotoxicity against mouse 3T3 cells assessed as cell viability up to 25 uM by MTT assay; format: cell-based
How it was run: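 Murine 3T3 fibroblasts, grown in DMEM/IMDM with 10% FCS at 37 °C, 5% CO2, seeded at 10000 cells/well. Viability after peptide exposure measured by MTT (mitochondrial dehydrogenase) across a dose range.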

[5] = test system: Staphylococcus aureus; experiment: Antibacterial activity against Staphylococcus aureus ATCC 9144 after 18 hrs by broth dilution method; format: functional; conditions: ATCC 9144, 18 h; how it was run: as §2
[6] = test system: Sporothrix schenckii; experiment: Antifungal activity against Sporothrix schenckii after 72 hrs by NCCLS microbroth dilution method; format: functional
How it was run: (§3)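 Microbroth dilution in MOPS-buffered RPMI 1640 following NCCLS guidelines. Inoculum 1−5 × 10^3 cells/mL, peptide range 50−0.36 (mass/mL). Plates held in a moist chamber at 35 °C and A492 read after 48 h (Candida spp.), 72 h (A. fumigatus, S. schenckii, C. neoformans) or 96 h (T. mentagrophytes). MIC taken as 90% growth inhibition versus growth control.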

[7] = test system: Escherichia coli; experiment: Drug uptake in Escherichia coli ATCC 10536 assessed as membrane localization at 3 uM after 30 mins by confocal microscopic analysis; format: ADME, organism-based; conditions: in vivo, 0.5 h
How it was run: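 E. coli (~10^6 CFU/mL) in LB incubated with fluorescent-labeled peptide (~3.0 μM) for half an hour. Cells centrifuged, washed and imaged by confocal microscopy (DIC and fluorescence).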

[8] = Drug uptake in human RBC assessed as membrane localization at 9 uM after 10 to 30 mins by confocal microscopic analysis; format: ADME; conditions: erythrocyte
How it was run: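 Fresh hRBCs (3% in PBS) incubated with NBD-labeled peptide (~9.0 μM) for 10–30 min at 37 °C. Washed, fixed in 2% paraformaldehyde 10 min, and imaged by confocal microscopy at constant photomultiplier setting.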

[9] = test system: Lipopolysaccharide (LPS); experiment: Binding affinity to FITC-tagged LPS assessed as induction of disintegration up to 40 uM by […]; conditions: in the assay text read “fluorescence dequenching” for “circular dichroism”
How it was run: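 FITC-LPS (0.5 μg/mL) titrated with increasing peptide concentrations. Disaggregation read as dequenching, i.e. rise in FITC fluorescence, monitored after each addition until emission reached equilibrium.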

[10] = test system: Lipopolysaccharide (LPS); experiment: Binding affinity to LPS assessed as inhibition of LPS-induced LAL enzyme activation at 4.5 uM after 30 mins by spectrophotometric analysis
How it was run: (§4)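 Chromogenic limulus amoebocyte lysate endotoxin kit. Peptide binding to LPS estimated from inhibition of LPS-induced LAL enzyme activation, i.e. reduced substrate colour, and reported as percentage LPS binding.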

[11] = test system: Lipopolysaccharide (LPS); experiment: Binding affinity to LPS assessed as inhibition of LPS-induced LAL enzyme activation at 9 uM after 30 mins by spectrophotometric analysis; how it was run: as §4
[12] = test system: Escherichia coli; experiment: Bactericidal activity against Escherichia coli ATCC 10536 assessed as induction of membrane damage at 5 uM after 30 mins by propidium iodide staining-based flow cytometric analysis; format: functional, organism-based
How it was run: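 Mid-log E. coli incubated with peptide (~5.0 μM) 30 min at 37 °C with shaking. Cells washed twice in PBS, stained with propidium iodide 30 min at 4 °C, washed and resuspended. 10000 events per sample by flow cytometry, compared with peptide-free control.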

[13] = test system: RAW264.7; experiment: Antiinflammatory activity in mouse RAW264.7 cells assessed as inhibition of LPS-induced TNFalpha secretion at 1.5 to 4.5 uM after 12 hrs by ELISA; format: functional, cell-based
How it was run: (§5)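 RAW 264.7 cells treated with LPS alone or LPS plus peptide. TNF-α and IL-6 measured by ELISA in culture supernatant and expressed as percentage inhibition of LPS-induced secretion. Mean of three independent experiments, SD shown.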

[14] = test system: Staphylococcus epidermidis; experiment: Antibacterial activity against Staphylococcus epidermidis NRRL B-4268 after 18 hrs by broth dilution method; format: functional; conditions: NRRL B-4268, 18 h; how it was run: as §2
[15] = test system: Klebsiella pneumoniae; experiment: Antibacterial activity against Klebsiella pneumoniae ATCC 27736 after 18 hrs by broth dilution method; format: functional; conditions: ATCC 27736, 18 h; how it was run: as §2
[16] = Binding affinity to PE/PG lipid vesicles assessed as induction of large blue shift at 1 uM by fluorescence assay; format: physicochemical
[17] = Binding affinity to PC/Chol lipid vesicles assessed as decrease in acrylamide-induced tryptophan fluorescence quenching at 1 uM; format: physicochemical; how it was run: as §1
[18] = Binding affinity to PC/Chol lipid vesicles assessed as induction of large blue shift at 1 uM by fluorescence assay; format: physicochemical
[19] = test system: RAW264.7; experiment: Antiinflammatory activity in mouse RAW264.7 cells assessed as downregulation of LPS-induced TNFalpha expression at 4.5 uM after 24 hrs by Western blotting analysis; format: functional, cell-based
How it was run: (§6)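 RAW 264.7 cells (~2 × 10^5) stimulated with LPS 1 μg/mL plus peptide 4.5 μM for 24 h. Cells washed in ice-cold PBS and lysed in Laemmli buffer. SDS-PAGE (8% gel iNOS-2, 12% TNF-α), nitrocellulose transfer, alkaline phosphatase secondary with NBT/BCIP. Band densities normalized to β-actin. LPS-only and untreated cells served as controls.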

[20] = test system: Lipopolysaccharide (LPS); experiment: Binding affinity to LPS assessed as increase in helical structure at 36 uM by circular dichroism analysis
How it was run: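 CD spectra of peptides (36 μM) recorded alone and with LPS at 3.8 and 6.25 μM.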

[21] = test system: Bacillus subtilis; experiment: Antibacterial activity against Bacillus subtilis ATCC 6633 after 18 hrs by broth dilution method; format: functional; conditions: ATCC 6633, 18 h; how it was run: as §2
[22] = Binding affinity to PE/PG lipid vesicles assessed as increase in helical structure at 36 uM by circular dichroism analysis; format: physicochemical
How it was run: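 Peptides (~36 μM) with ~500 μM PC/Chol (8:1 w/w) or PE/PG (7:3 w/w) vesicles. CD spectra 250–190 nm at ~30 °C in 0.2 cm cuvette; 4–6 scans averaged at 20 nm/min, 0.5 nm interval.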

[23] = test system: RAW264.7; experiment: Antiinflammatory activity in mouse RAW264.7 cells assessed as inhibition of LPS-induced NO production at 6 uM by Griess method; format: functional; parameters: scale not given: the % may be the effect or the level left
How it was run: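 RAW 264.7 cells plated at 5 × 10^5/well and exposed to LPS (E. coli 0111:B4, 1 μg/mL) together with peptide at varying doses. Cells with and without LPS served as maximum and basal NO controls. Nitrite in the supernatant measured by Griess reagent at 548 nm against a sodium nitrite standard curve, and percent inhibition of NO calculated.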

[24] = test system: RAW264.7; experiment: Antiinflammatory activity in mouse RAW264.7 cells assessed as downregulation of LPS-induced iNOS2 expression at 4.5 uM after 24 hrs by Western blotting analysis; format: functional, cell-based; how it was run: as §6
[25] = Cytotoxicity against human RBC assessed as induction of membrane damage at 25 uM after 5 mins by annexin V-FITC staining-based FACS flow cytometric analysis; format: cell-based; conditions: erythrocyte
How it was run: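 hRBCs (~3.0 × 10^7 cells/mL) treated with peptide (~25.0 μM) for 5 min at room temperature. Stained with FITC-annexin V and analysed by flow cytometry, 10000 events, compared with untreated control.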

[26] = test system: RAW264.7; experiment: Antiinflammatory activity in mouse RAW264.7 cells assessed as inhibition of LPS-induced IL6 secretion at 1.5 to 4.5 uM after 12 hrs by ELISA; format: functional, cell-based; how it was run: as §5
[27] = test system: Staphylococcus aureus; experiment: Antibacterial activity against methicillin-resistant Staphylococcus aureus after 18 hrs by broth dilution method; format: functional; how it was run: as §2
[28] = test system: Aspergillus fumigatus; experiment: Antifungal activity against Aspergillus fumigatus after 72 hrs by NCCLS microbroth dilution method; format: functional; how it was run: as §3
[29] = Cytotoxicity against human RBC assessed as induction of membrane depolarization at up to 16 uM by DiSC3(5) staining-based fluorescence assay; format: cell-based; conditions: erythrocyte
How it was run: (§7)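 Membrane potential dye diS-C3-5 preincubated 1 h with hRBC or S. aureus suspensions; I0 is steady-state fluorescence after this incubation. Peptide then added at varying concentrations. Depolarization expressed as percentage fluorescence recovery (Ft) versus peptide concentration.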

[30] = test system: Lipopolysaccharide (LPS); experiment: Binding affinity to LPS assessed as inhibition of LPS-induced LAL enzyme activation at 18 uM after 30 mins by spectrophotometric analysis; how it was run: as §4
[31] = Induction of dissipation of diffusion potential in PE/PG lipid vesicles by fluorescence assay; format: physicochemical
How it was run: (§8)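 SUVs of PC/Chol (8:1 w/w) or PE/PG (7:3 w/w) treated with peptide. Dissipation of diffusion potential taken as percentage fluorescence recovery ~5 min after peptide addition, with valinomycin used for reference levels. Plotted against peptide/lipid molar ratio.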

[32] = test system: Escherichia coli; experiment: Antibacterial activity against Escherichia coli ATCC 10536 after 18 hrs by broth dilution method; format: functional; conditions: ATCC 10536, 18 h; how it was run: as §2
[33] = test system: Trichophyton mentagrophytes; experiment: Antifungal activity against Trichophyton mentagrophytes after 96 hrs by NCCLS microbroth dilution method; format: functional; how it was run: as §3
[34] = test system: Candida albicans; experiment: Antifungal activity against Candida albicans after 48 hrs by NCCLS microbroth dilution method; format: functional; how it was run: as §3
[35] = test system: Candida parapsilosis; experiment: Antifungal activity against Candida parapsilosis ATCC 22019 after 48 hrs by NCCLS microbroth dilution method; format: functional; conditions: Lodderomyces parapsilosis, ATCC 22019, 48 h; how it was run: as §3
[36] = Induction of dissipation of diffusion potential in PC/Chol lipid vesicles by fluorescence assay; format: physicochemical; how it was run: as §8
[37] = test system: Cryptococcus neoformans; experiment: Antifungal activity against Cryptococcus neoformans after 72 hrs by NCCLS microbroth dilution method; format: functional; how it was run: as §3
[38] = test system: Staphylococcus aureus; experiment: Bactericidal activity against Staphylococcus aureus ATCC 9144 assessed as induction of membrane depolarization at up to 7 uM by DiSC3(5) staining-based fluorescence assay; format: functional, organism-based; how it was run: as §7

With `CC(C)[C@H](N)C(=O)O` [VALINE] the hemolysis at 60 µM [1] was 10%, the Activity [2] was “Active” and the MIC [3] was 3.2 µM (≈ 0.375 µg/mL). The Activity [4] was “Toxic”, the MIC [5] was 5.1 µM (≈ 0.597 µg/mL) and the MIC [6] was 6 µM (≈ 0.703 µg/mL). The Drug uptake [7] was “Active”, the Drug uptake [8] was “Active” and the Activity [9] was “Active”. The inhibition [10] was 8%, the inhibition [11] was 22% and the Activity [12] was “Active”. For the same molecule, the inhibition [13] was “Active”, the MIC [14] was 6 µM (≈ 0.703 µg/mL) and the MIC [15] was 3.2 µM (≈ 0.375 µg/mL). The Activity [16] was “Active”, the Activity [17] was “Not Active” and the Activity [18] was “Not Active”. The Activity [19] was “Active”, the Activity [20] was “Active” and the MIC [21] was 6.8 µM (≈ 0.797 µg/mL). The Activity [22] was “Active”, the Activity [23] was 50% and the Activity [24] was “Active”. For the same molecule, the Activity [25] was “Non-toxic”, the inhibition [26] was “Active” and the MIC [27] was 12.5 µM (≈ 1.46 µg/mL). For the same molecule, the MIC [28] was 8.4 µM (≈ 0.984 µg/mL), the Activity [29] was “Non-toxic” and the inhibition [30] was 29%. The Activity [31] was “Active”, the MIC [32] was 3 µM (≈ 0.351 µg/mL) and the MIC [33] was 6 µM (≈ 0.703 µg/mL). The MIC [34] was 9.6 µM (≈ 1.12 µg/mL), the MIC [35] was 1.5 µM (≈ 0.176 µg/mL) and the Activity [36] was “Active”. The MIC [37] was 8.4 µM (≈ 0.984 µg/mL) and the Activity [38] was “Active”.
